Most compounds without a hit are left out; they make up all but 2.3% or so of the library.
Tb MetRS inh = blocks T. brucei methionyl-tRNA synthetase activity | purified T. brucei MetRS, ATP depletion, Kinase-Glo luminescence | inhibition, % at 11.9 µM | hit rate 0.4% among 360,000 | AID 624268;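 active = inhibition above a per-plate cutoff of the control wells' mean inhibition plus 3 SD, cut at about 5.5% in these data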;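 note: 0% = DMSO wells median and 100% = median of wells with control inhibitor compound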
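Assay system: T. brucei methionyl-tRNA synthetase, purified | Medium: HEPES buffer with MgCl2, KCl, DTT, spermine, BSA, pyrophosphatase | Compound: 11.9 µM single point | Incubation: 15 min enzyme-compound preincubation, 2 h reaction, 10 min detection, 25 °C | Measured by: Kinase-Glo luciferase luminescence reporting remaining unconsumed ATP | Measure: % inhibition normalized to control-well medians | Replication: Singlicate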
PLCb3 inh = PLC-beta3 (human) inhibition, primary screen | hit rate 0.18% among 370,000 | AID 720704 | Purified PLC-beta3, fluorogenic substrate, fluorescence | inhibition, % at 12.2 µM; in the data active = inhibition above about 11%;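 note: 0% = median of compound wells on plate and 100% = full blocker control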
ADAM10 inh = inhibitors of human ADAM10; O14672; recombinant ADAM10, EDANS/DABCYL FRET peptide cleavage, 3 h; inhibition, % at 7 µM; hit rate 0.62% among 370,000; AID 720582;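 active = inhibition above a per-campaign cutoff equal to the mean of compounds falling between control-based bounds plus 3 SD, cut at about 20% in these data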;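 note: 0% = DMSO wells while the 100% control is not disclosed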
PLC-gamma1 inh = inhibitors of human phospholipase C gamma1 | inhibition, % at 12.2 µM | P19174 | hit rate 0.84% among 370,000 | AID 720700 | purified PLC-gamma1, fluorogenic substrate, fluorescence
ADAM17 inh = ADAM17 inhibition, QFRET primary screen; P78536; recombinant ADAM17, EDANS/DABCYL FRET peptide cleavage; inhibition, % at 6.95 µM; hit rate 0.83% among 370,000;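 active = inhibition above the mean of compounds lying between control limits plus 3 SD, set per campaign, cut at about 8.5% in these data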;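 note: 0% = DMSO-only wells as the low control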
PLCgamma1 ctr = inhibits human PLC-gamma1 in PLC-beta3 counter-screen; AID 743258; hit rate 3.1% among 3,300; inhibition, % at 12.3 µM; shares compounds with PLC-gamma1 inh; purified PLC-gamma1, fluorogenic substrate, fluorescence
PLCbeta3 conf = confirmation of human PLC-beta3 inhibitors; shares compounds with PLC-gamma1 inh; purified PLC-beta3, fluorogenic substrate fluorescence; inhibition, % at 12.3 µM; hit rate 1% among 3,300; AID 743261; in the data active = inhibition above about 11%
Starred values were filed as active, the others as inactive; i = inactive; . = no result given. Cut-off read from the data, not from the text of the source, unless noted: active = inhibition above about 9.5%; inactive = the rest.

SMILES	Tb MetRS inh	PLCb3 inh	ADAM10 inh	PLC-gamma1 inh	ADAM17 inh	PLCgamma1 ctr	PLCbeta3 conf
O=C1c2cccnc2C(=O)N1c1ccccc1-c1ccccc1	-1	-2	-1	12*	-2	-4	-4
CC[C@H](C)[C@H]1CNC(=S)N1CC1CCN(CC)CC1	-2	3	-17	2	-4	.	.
O=C(O)C1CCCCC1C(=O)NCc1ccccn1 (stereo unspecified)	0	3	-4	-1	1	.	.
O=C(NCC(=O)N1CCc2ccccc2C1)c1ccc(Cl)cc1Cl	1	2	-1	12*	7	-8	-3
O=C(C[n+]1cccc(CNC(=O)c2ccc(OC(F)F)cc2)c1)Nc1cccc(C(F)(F)F)c1	2	12*	3	0	2	-3	4
COC(=O)C1=C(C)N(Cc2cccc(C(F)(F)F)c2)C(=NCc2ccccc2C(F)(F)F)NC1c1ccc(Cl)cc1 (stereo unspecified)	.	14*	2	1	8	-3	-4
N=c1sccn1CC(=O)NCCc1ccc(Cl)cc1	0	3	6	10*	3	-8	-7
CCCC[C@@H]1CNC(=O)C(=O)N1CCCCC1CCCCC1	-1	2	-1	-1	-1	.	.
C=CCN(C(=O)CNC(=O)c1ccco1)C(C(=O)NC1CCCCC1)c1ccc(F)cc1 (stereo unspecified)	0	4	7	10*	4	-5	-2
COc1cccc(C(O)c2nc(/C=C/c3ccc(C(F)(F)F)cc3)cs2)c1 (stereo unspecified)	0	-17	6	-11	6	.	.
CC(C)(C)S(=O)(=O)N1C[C@@H]2CC(=O)C(CCO)=C2[C@H]1CCO	.	2	-2	3	-7	.	.
O=C(N/C=N/O)C1=NOC(CNc2ncc(C(F)(F)F)cc2Cl)C1 (stereo unspecified)	-2	8	12	10*	2	-7	-5
CCOc1ccc(C(=O)Nc2ccc3[nH]ncc3c2)cc1	-1	6	-8	12*	-8	-9	-1
CCN(CC)C(=O)c1cccc(-c2csc(C(C)(O)c3ccncc3)n2)c1 (stereo unspecified)	0	2	-7	4	-3	.	.
O=C(c1ccccc1NS(=O)(=O)c1ccc(Br)s1)N1CCCC1	0	11*	18	9	2	-5	-2
CCOC(=O)N1CCN(C(=O)CSc2nc(=O)n3ccc(C)cc3n2)CC1	0	-9	-11	-3	-9	.	.
O=C(c1ccc(CS(=O)Cc2ccc(Cl)cc2)o1)N1CCN(c2ccccn2)CC1 (stereo unspecified)	1	-13	-5	5	1	.	.
O=C(CSc1nnc(CCCN2C(=O)c3cccc4cccc(c34)C2=O)n1-c1ccccc1)NCCCN1CCOCC1	0	3	-18	11*	-3	-8	-2
CS(=O)(=O)N1CCC(C(=O)NCc2ccc(Cl)cc2)CC1	0	0	-2	12*	1	-8	-3
CN(C)C1=NCCN1CCC1CCCC1	0	4	-6	2	-2	.	.
CCCCNC(=O)/C=C1\Sc2ccccc2NC1=O	0	-43	-7	-40	-2	.	.
C/C(=N/NC(=O)c1cccs1)c1ccc(NC(=O)COc2ccc(Cl)cc2Cl)cc1	0	12*	8	0	2	-28	-28
CC12C(=O)N(c3ccccc3C(=O)O)C(=O)C1C1C=CC2C1 (stereo unspecified)	0	0	0	2	-4	.	.
CC(C)C[C@@H]1COc2cc(Br)ccc2S(=O)(=O)N1Cc1cn(Cc2ccc(Br)cc2)nn1	.	2	2	2	0	.	.
NS(=O)(=O)c1ccc(NC(=S)NC(=O)c2ccc(Br)o2)cc1	-2	-1	-6	-1	-6	.	.
COC(=O)c1ccc(OCCOc2ccccc2)cc1	-1	1	10	11*	4	-7	-4
CCOc1ccc(CN2CCN(c3ncnc4scc(-c5ccccc5)c34)CC2)cc1	-1	-1	10	10.0*	5	-4	-5

Bioassay records (PubChem BioAssay)
